Assay results as given in ChEMBL document CHEMBL4325893, “Synthesis and antibacterial profiles of targeted triclosan derivatives” (2019).

Legend:
[1] = Antibacterial activity against Salmonella enterica subspecies enterica serotype Indiana OCC 597 after 18 hrs; assay type: functional, Salmonella enterica subsp. enterica serovar Indiana; settings: OCC 597, 18 h
In short: (§1)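 Broth microdilution in Nutrient Broth No. 2; stocks in ethanol diluted to 0.01–128 µg/ml (triclosan) or 0.25–256 µg/ml (glycosides). Overnight 37 °C NB2 cultures diluted 1 in 10^4 in saline and added to the dilutions. Incubation at 37 °C with agitation, OD read every 15 min; MIC is the lowest concentration preventing any OD rise after 18 h.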

[2] = tested on: Streptococcus viridans; assay: Antibacterial activity against Streptococcus viridans OCC 234 after 18 hrs; assay type: functional; settings: OCC 234, 18 h
In short: (§2)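 Broth microdilution in Nutrient Broth No. 2. Ethanol stocks were diluted in broth to 0.01–128 µg/ml for triclosan and 0.25–256 µg/ml for glycosides. Overnight 37°C NB2 cultures were diluted 1 in 10^4 in saline and added to the wells. Plates were incubated at 37°C with OD read every 15 min after agitation. MIC was the lowest concentration giving no OD increase at 18 h.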

[3] = tested on: Staphylococcus aureus; assay: Antibacterial activity against Staphylococcus aureus NCTC 13758 after 18 hrs; assay type: functional; settings: NCTC 13758, 18 h; in short: as §1
[4] = tested on: Klebsiella aerogenes; assay: Antibacterial activity against Klebsiella aerogenes NCTC 8167 after 18 hrs; assay type: functional; settings: NCTC 8167, 18 h; in short: as §1
[5] = Antibacterial activity against Salmonella enterica subspecies enterica serotype Arizonae OCC 706 after 18 hrs; assay type: functional, Salmonella enterica subsp. enterica serovar Arizonae; settings: OCC 706, 18 h; in short: as §1
[6] = tested on: Staphylococcus aureus; assay: Antibacterial activity against Staphylococcus aureus ATCC 29213 after 18 hrs; assay type: functional; settings: ATCC 29213, 18 h; in short: as §1
[7] = tested on: Escherichia coli; assay: Antibacterial activity against Escherichia coli 700728 after 18 hrs; assay type: functional; settings: Escherichia coli, 700728, 18 h; in short: as §1
[8] = tested on: Aeromonas hydrophila; assay: Antibacterial activity against Aeromonas hydrophila OCC 778 after 18 hrs; assay type: functional; settings: OCC 778, 18 h; in short: as §1
[9] = tested on: Staphylococcus aureus; assay: Antibacterial activity against Staphylococcus aureus OCC 104 after 18 hrs; assay type: functional; settings: OCC 104, 18 h; in short: as §1
[10] = tested on: Streptococcus pneumoniae; assay: Antibacterial activity against Streptococcus pneumoniae ATCC 49619 after 18 hrs; assay type: functional; settings: ATCC 49619, 18 h; in short: as §2
[11] = tested on: Escherichia coli; assay: Antibacterial activity against Escherichia coli ATCC 35218 after 18 hrs; assay type: functional; settings: ATCC 35218, 18 h; in short: as §1
[12] = tested on: Staphylococcus epidermidis; assay: Antibacterial activity against Staphylococcus epidermidis 155 after 18 hrs; assay type: functional; settings: Staphylococcus epidermidis, 155, 18 h; in short: as §1
[13] = tested on: Proteus vulgaris; assay: Antibacterial activity against Proteus vulgaris OCC 195 after 18 hrs; assay type: functional; settings: OCC 195, 18 h; in short: as §1
[14] = tested on: Serratia marcescens; assay: Antibacterial activity against Serratia marcescens OCC 217 after 18 hrs; assay type: functional; settings: OCC 217, 18 h; in short: as §1
[15] = tested on: Escherichia coli; assay: Antibacterial activity against Escherichia coli NCTC 13216 after 18 hrs; assay type: functional; settings: NCTC 13216, 18 h; in short: as §1
[16] = tested on: Enterococcus faecalis; assay: Antibacterial activity against Enterococcus faecalis ATCC 33186 after 18 hrs; assay type: functional; settings: ATCC 33186, 18 h; in short: as §1
[17] = tested on: Staphylococcus aureus; assay: Antibacterial activity against Staphylococcus aureus ATCC 25923 after 18 hrs; assay type: functional; settings: ATCC 25923, 18 h; in short: as §1
[18] = tested on: Salmonella typhimurium; assay: Antibacterial activity against Salmonella enterica subspecies enterica serotype typhimurium ATCC 14028 after 18 hrs; assay type: functional, Salmonella enterica subsp. enterica serovar Typhimurium; settings: ATCC 14028, 18 h; in short: as §1
[19] = tested on: Klebsiella pneumoniae; assay: Antibacterial activity against Klebsiella pneumoniae ATCC 13883 after 18 hrs; assay type: functional; settings: ATCC 13883, 18 h; in short: as §1
[20] = tested on: Staphylococcus aureus; assay: Antibacterial activity against Staphylococcus aureus OCC 106 after 18 hrs; assay type: functional; settings: OCC 106, 18 h; in short: as §1
[21] = tested on: Hafnia alvei; assay: Antibacterial activity against Hafnia alvei 13337 after 18 hrs; assay type: functional; settings: Hafnia alvei, 13337, 18 h; in short: as §1
[22] = Antibacterial activity against Salmonella enterica subspecies enterica serotype Poona NCTC 4840 after 18 hrs; assay type: functional, Salmonella enterica subsp. enterica serovar Poona; settings: NCTC 4840, 18 h; in short: as §1
[23] = tested on: Citrobacter freundii; assay: Antibacterial activity against Citrobacter freundii 8090 after 18 hrs; assay type: functional; settings: Citrobacter freundii, 8090, 18 h; in short: as §1
[24] = tested on: Streptococcus pyogenes; assay: Antibacterial activity against Streptococcus pyogenes ATCC 19615 after 18 hrs; assay type: functional; settings: ATCC 19615, 18 h; in short: as §2
[25] = tested on: Klebsiella aerogenes; assay: Antibacterial activity against Enterobacter aerogenes ATCC 13048 after 18 hrs; assay type: functional; settings: ATCC 13048, 18 h; in short: as §1
[26] = tested on: Klebsiella pneumoniae; assay: Antibacterial activity against Klebsiella pneumoniae ATCC 10031 after 18 hrs; assay type: functional; settings: ATCC 10031, 18 h; in short: as §1
[27] = tested on: Staphylococcus saprophyticus; assay: Antibacterial activity against Staphylococcus saprophyticus ATCC 15305 after 18 hrs; assay type: functional; settings: ATCC 15305, 18 h; in short: as §2
[28] = tested on: Staphylococcus aureus; assay: Antibacterial activity against Staphylococcus aureus ATCC 9144 after 18 hrs; assay type: functional; settings: ATCC 9144, 18 h; in short: as §1
[29] = tested on: Staphylococcus aureus; assay: Antibacterial activity against Staphylococcus aureus ATCC 6538P after 18 hrs; assay type: functional; in short: as §1
[30] = tested on: Escherichia coli; assay: Antibacterial activity against Escherichia coli ATCC 25922 after 18 hrs; assay type: functional; settings: ATCC 25922, 18 h; in short: as §1
[31] = tested on: Staphylococcus epidermidis; assay: Antibacterial activity against Staphylococcus epidermidis ATCC 12228 after 18 hrs; assay type: functional; settings: ATCC 12228, 18 h; in short: as §1
[32] = tested on: Streptococcus agalactiae; assay: Antibacterial activity against Streptococcus agalactiae OCC 182 after 18 hrs; assay type: functional; settings: OCC 182, 18 h; in short: as §2
[33] = tested on: Salmonella enteritidis; assay: Antibacterial activity against Salmonella enterica subspecies enterica serotype Enteritidis 13076 after 18 hrs; assay type: functional, Salmonella enterica subsp. enterica serovar Enteritidis; settings: Salmonella enterica, 13076, 18 h; in short: as §1
[34] = tested on: Bacillus cereus; assay: Antibacterial activity against Bacillus cereus ATCC 14579 after 18 hrs; assay type: functional; settings: ATCC 14579, 18 h; in short: as §1
[35] = tested on: Streptococcus pneumoniae; assay: Antibacterial activity against Streptococcus pneumoniae 6305 after 18 hrs; assay type: functional; settings: Streptococcus pneumoniae, 6305, 18 h; in short: as §2
[36] = tested on: Bacillus subtilis; assay: Antibacterial activity against Bacillus subtilis NCTC 10073 after 18 hrs; assay type: functional; settings: NCTC 10073, 18 h; in short: as §1
[37] = tested on: Escherichia coli; assay: Antibacterial activity against Escherichia coli OCC 122 after 18 hrs; assay type: functional; settings: OCC 122, 18 h; in short: as §1
[38] = tested on: Staphylococcus haemolyticus; assay: Antibacterial activity against Staphylococcus haemolyticus OCC 2223 after 18 hrs; assay type: functional; settings: OCC 2223, 18 h; in short: as §2
[39] = tested on: Enterococcus faecium; assay: Antibacterial activity against Enterococcus faecium ATCC 19434 after 18 hrs; assay type: functional; settings: ATCC 19434, 18 h; in short: as §1
[40] = tested on: Enterococcus faecalis; assay: Antibacterial activity against Enterococcus faecalis ATCC 29212 after 18 hrs; assay type: functional; settings: ATCC 29212, 18 h; in short: as §1
[41] = tested on: Staphylococcus aureus; assay: Antibacterial activity against Staphylococcus aureus ATCC 6538 after 18 hrs; assay type: functional; settings: ATCC 6538, 18 h; in short: as §1
[42] = Antibacterial activity against Salmonella enterica subspecies enterica serotype Dublin OCC 627 after 18 hrs; assay type: functional, Salmonella enterica subsp. enterica serovar Dublin; settings: OCC 627, 18 h; in short: as §1
[43] = tested on: Escherichia coli; assay: Antibacterial activity against Escherichia coli ATCC 11775 after 18 hrs; assay type: functional; in short: as §1
[44] = tested on: Escherichia hermannii; assay: Antibacterial activity against Escherichia hermannii 33650 after 18 hrs; assay type: functional; settings: Atlantibacter hermannii, 33650, 18 h; in short: as §1
[45] = tested on: Proteus mirabilis; assay: Antibacterial activity against Proteus mirabilis ATCC 12453 after 18 hrs; assay type: functional; settings: ATCC 12453, 18 h; in short: as §1
[46] = Antibacterial activity against Salmonella enterica subspecies enterica serotype Nottingham NCTC 7832 after 18 hrs; assay type: functional, Salmonella enterica subsp. enterica serovar Nottingham; settings: NCTC 7832, 18 h; in short: as §1
[47] = Antibacterial activity against Salmonella enterica subspecies enterica serotype Virchow NCTC 5742 after 18 hrs; assay type: functional, Salmonella enterica subsp. enterica serovar Virchow; settings: NCTC 5742, 18 h; in short: as §1
[48] = tested on: Escherichia coli; assay: Antibacterial activity against Escherichia coli ATCC 10536 after 18 hrs; assay type: functional; settings: ATCC 10536, 18 h; in short: as §1
[49] = tested on: Pseudomonas aeruginosa; assay: Antibacterial activity against Pseudomonas aeruginosa ATCC 27853 after 18 hrs; assay type: functional; settings: ATCC 27853, 18 h; in short: as §1
[50] = tested on: Escherichia coli; assay: Antibacterial activity against Escherichia coli ATCC 8739 after 18 hrs; assay type: functional; settings: ATCC 8739, 18 h; in short: as §1
[51] = tested on: Cronobacter sakazakii; assay: Antibacterial activity against Cronobacter sakazakii 29544 after 18 hrs; assay type: functional; settings: Cronobacter sakazakii, 29544, 18 h; in short: as §1
[52] = Antibacterial activity against Enterobacter cloacae ATCC 13047 after 18 hrs; assay type: functional, Enterobacter cloacae subsp. cloacae; settings: ATCC 13047, 18 h; in short: as §1
[53] = Antibacterial activity against Salmonella enterica subspecies enterica serotype Pullorum OCC 273 after 18 hrs; assay type: functional, Salmonella enterica subsp. enterica serovar Pullorum; settings: OCC 273, 18 h; in short: as §1
[54] = tested on: Salmonella enterica subsp. enterica serovar Abony; assay: Antibacterial activity against Salmonella enterica subspecies enterica serotype Abony NCTC 6017 after 18 hrs; assay type: functional; settings: NCTC 6017, 18 h; in short: as §1
[55] = Antibacterial activity against Salmonella enterica subspecies enterica serotype Infantis OCC 2133 after 18 hrs; assay type: functional, Salmonella enterica subsp. enterica serovar Infantis; settings: OCC 2133, 18 h; in short: as §1
[56] = tested on: Staphylococcus epidermidis; assay: Antibacterial activity against Staphylococcus epidermidis ATCC 14990 after 18 hrs; assay type: functional; settings: ATCC 14990, 18 h; in short: as §1
[57] = tested on: Citrobacter freundii; assay: Antibacterial activity against Citrobacter freundii OCC 851 after 18 hrs; assay type: functional; settings: OCC 851, 18 h; in short: as §1

Measured: MIC

OC[C@H]1O[C@@H](Oc2cc(Cl)ccc2Oc2ccc(Cl)cc2Cl)[C@H](O)[C@@H](O)[C@@H]1O
4 µg/mL: [21]
128 µg/mL: [10] | [35]
32 µg/mL: [4] | [24]
8 to 16 µg/mL: [12] | [31] | [56]
4 to 8 µg/mL: [3] | [6] | [9] | [17] | [20] | [28] | [29] | [41]
8 to 64 µg/mL: [7] | [11] | [15] | [30] | [37] | [43] | [48] | [50]
0.5 µg/mL: [19] | [26]
64 µg/mL: [13] | [23] | [25] | [27] | [51] | [57]
> 256 µg/mL: [8] | [14] | [39] | [49]
256 µg/mL: [2] | [32] | [34] | [36]
16 µg/mL: [16] | [38] | [40] | [44] | [45] | [52]
16 to 32 µg/mL: all other assays above
